# This is a sample that favours compounds with a hit; in the whole collection about 2.9% have one here.
# OX1R antag-1 – human HCRTR1 antagonism. O43613. CHO/OX1R cells, Fluo-8 calcium fluorescence, orexin A. AID 434989. 330,000 compounds, 0.43% hits. inhibition, % at 5 µM;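 active = inhibition above its plate's threshold, mean inhibition of all tested compounds on the plate plus 3 SD, cut at about 37% in these data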;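 also: 0% = orexin A challenge wells and 100% = SB-334867-A antagonist wells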
# Target sequence (O43613 whole entry, looked up): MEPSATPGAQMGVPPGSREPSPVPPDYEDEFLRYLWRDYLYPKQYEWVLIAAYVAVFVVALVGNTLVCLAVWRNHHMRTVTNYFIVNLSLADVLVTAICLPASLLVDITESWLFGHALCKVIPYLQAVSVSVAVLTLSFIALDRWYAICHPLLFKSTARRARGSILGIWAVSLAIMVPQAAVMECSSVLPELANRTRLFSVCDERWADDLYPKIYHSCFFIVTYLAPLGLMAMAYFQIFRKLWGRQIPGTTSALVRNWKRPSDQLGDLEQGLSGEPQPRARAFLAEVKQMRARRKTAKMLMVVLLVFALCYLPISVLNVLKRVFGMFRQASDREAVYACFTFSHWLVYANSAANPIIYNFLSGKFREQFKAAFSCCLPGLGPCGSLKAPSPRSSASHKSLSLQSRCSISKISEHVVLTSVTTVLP
# CHO parental Ca – counter-screen: ATP calcium response change in parental CHO cells; parental CHO-K1, ATP-induced calcium, Fluo-8 fluorescence; inhibition, % at 5.6 µM; AID 463079; 330,000 compounds, 0.63% hits;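 active = inhibition above that plate's mean sample inhibition plus 3 SD, cut at about 26% in these data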;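 also: 0% = ATP-challenged DMSO wells and 100% = DMSO wells without ATP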
#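 Material: Parental CHO cells | Reagent: ATP | Compound dosing: Single nominal dose of 5.6 µM per compound | Detection: Intracellular calcium via Fluo-8 no-wash fluorescent dye | Read-out: % inhibition of ATP-induced calcium mobilization | Benchmarks: Low control ATP plus DMSO, high control DMSO only | Replicates: Singlicate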
# CHO-K1 Ca ag – M1 agonist counterscreen hit in parental CHO-K1 cells; AID 602248; activation, % at 3 µM; 360,000 compounds, 0.48% hits; Fluo-8 calcium fluorescence; scaled to maximal ATP response, vehicle zero; in the data active = activation above about 15%;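 also: untransfected CHO-K1 host cells lacking M1 receptor as counterscreen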
# OX1R antag-2 – OX1R (human) antagonism; inhibition, % at 6.6 µM; 330,000 compounds, 1.8% hits; AID 485270; OX1R-expressing cells, FRET antagonist read-out; in the data active = inhibition mostly above about 38%, no sharp cut-off; inactive = mostly below about 40%;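 also: 0% = agonist challenge alone and 100% = reference antagonist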
# CHO-K1 Ca antag – nonselective inhibitor or artifact in parental CHO-K1 cells; ATP-induced calcium, Fluo-8 fluorescence; inhibition, % at 3 µM; 360,000 compounds, 0.6% hits; AID 602250;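 active = inhibition above a per-plate cutoff, the plate's mean sample inhibition plus 3 SD, cut at about 24% in these data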;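 also: 0% = DMSO plus EC80 ATP and 100% = DMSO alone without ATP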
# M1 PAM parental – M1 PAM counterscreen hit in parental CHO-K1 cells; 360,000 compounds, 0.02% hits; ATP EC20, Fluo-8 calcium fluorescence; 0% at ATP EC20, 100% at ATP max; activation, % at 3 µM;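 active = activation above the run cutoff, the mean activation of all test compounds plus 3 SD, cut at about 40% in these data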;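 also: peak over basal fluorescence ratio in a 140 s read after ATP addition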
# Numbers without * were called inactive; nt = not tested or not shown.
SMILES,OX1R antag-1,CHO parental Ca,CHO-K1 Ca ag,OX1R antag-2,CHO-K1 Ca antag,M1 PAM parental
Cc1ccc(Oc2ccc(Oc3ccc(C)cc3)nn2)cc1,-10.1,27.2*,0.3,11.7,-2.2,14.2
Cc1ccc(S(=O)(=O)n2ccc3c(OCCOCCNCc4ccc(F)cc4)cccc32)cc1,24.8,39.0*,12.4,-0.6,11.4,1.5
Cc1cc(C)cc(NC(=O)CCn2c(=O)c3cccn3c3ccccc32)c1,12.8,-11.9,2.5,41.3*,1.8,15.4
COC(=O)c1ccc(NC(=O)Nc2ccc(F)c(Cl)c2)cc1,19.1,41.0*,15.4*,59.0*,17.1,3.3
Cc1cccc(NS(=O)(=O)c2ccc(C)c(C(=O)NC3CCN(Cc4ccccc4)CC3)c2)c1,nt,nt,0.6,nt,-2.2,9.5
COc1ccc(N2CCN(CCCNC(=O)C(=O)c3c(C)[nH]c4ccccc34)CC2)cc1,-24.8,-3.0,1.3,8.8,-11.7,12.8
COCCNc1nc(NCc2ccccc2OC)c2sccc2n1,nt,nt,7.2,nt,-13.6,12.1
O=[N+]([O-])c1c(Nc2ccccc2O)ccc2nonc12,-20.2,2.0,0.6,58.5*,-2.6,7.7
C/C(=N\NC(=O)CSc1nc(C)cc(C)n1)c1cccc([N+](=O)[O-])c1,1.0,0.9,0.0,12.9,-12.6,40.6*
Nc1ncnc(Nc2ccccn2)c1[N+](=O)[O-],-9.5,6.5,-0.1,64.2*,10.0,-9.0
CCN(CC)S(=O)(=O)c1ccc(N2CCOCC2)c(NC(=O)C2=COCCO2)c1,-13.5,-8.4,0.4,16.9,3.9,12.6
O=C(NNC(=S)NC(=O)c1ccccc1[N+](=O)[O-])c1ccccc1,-5.3,-5.6,-0.4,11.8,10.5,-4.8
Clc1cccc(Cl)c1Cn1ccc(C2CC2)n1,-3.9,3.5,16.4*,11.5,4.2,5.6
COc1ccc(-c2cc3nc(C)cc(N)n3n2)cc1,-17.7,-8.3,0.1,4.1,-6.0,14.3
COc1ccc(-c2cc(C(F)(F)F)nc(SCC(=O)Nc3cc(C)on3)n2)cc1OC,-20.0,-18.7,0.2,26.2,24.9*,-6.3
CCOC(=O)C1CCCN(S(=O)(=O)c2cc(OCC(=O)NC3CCCCC3)c(C)cc2Cl)C1 (stereo not drawn),-34.0,-11.0,1.2,6.2,-6.7,17.2
CCCCOc1ccc(C(=O)NNC(=S)NC(=O)CC)cc1,-1.3,-1.1,8.4,2.0,6.1,11.8
COc1cccc2cc(C(=O)OCC(=O)N3CC(C)OC(C)C3)c(=O)oc12 (stereo not drawn),1.3,-10.6,-0.8,53.2*,8.9,-13.3
Cc1c(C(=O)Nc2ccc(F)cc2)nnn1-c1cccc(C(F)(F)F)c1,4.0,48.8*,7.6,36.1,17.7,-7.5
Cn1c(N=Cc2ccc([N+](=O)[O-])cc2)c(N)c(=O)n(C)c1=O,nt,nt,0.3,nt,3.0,-17.6
CCOC(=O)N1CCC(N2CCN(S(=O)(=O)c3ccc([N+](=O)[O-])cc3)CC2)CC1,-9.0,9.5,5.6,53.7*,-10.4,6.6
O=C(NN=C1CCCC1)c1cc(-c2ccc(F)cc2)nc2ccccc12,-36.1,-27.5,0.9,13.0,-15.3,29.5
Cc1cccc(C(C)C)c1NC(=O)c1c(-c2ccccc2)noc1C,-26.4,-9.2,-0.7,32.8,-9.1,-0.7
Cc1cccc(C(=O)NNC(=O)c2c(O)c3ccccc3n(C)c2=O)c1,12.9,40.0*,4.9,20.6,-4.6,1.2
COc1ccccc1NS(=O)(=O)c1cccc(NC(=O)Nc2ccc(Cl)cc2)c1,50.9*,81.9*,13.8,51.8*,38.1*,-9.3
SMILES,OX1R antag-1,CHO parental Ca,CHO-K1 Ca ag,OX1R antag-2,CHO-K1 Ca antag,M1 PAM parental
COc1ccc(C(=O)N2CCC2(C)C(=O)NC(C)C)c(OC)c1 (stereo not drawn),nt,nt,-0.3,nt,-14.9,11.6
O=c1cc2c(nn1Cc1cccc(Cl)c1)-c1ccccc1CC2,-23.3,-2.9,2.9,18.5,47.2*,1.1
CCOc1ncccc1C(=O)OCC(=O)N(CC(C)C)c1c(N)n(Cc2ccccc2)c(=O)[nH]c1=O,-23.7,-18.3,-0.4,18.2,10.1,-18.5
CC1CCC(NC(=O)C(NS(=O)(=O)c2cccc3nsnc23)C(C)C)CC1 (stereo not drawn),-16.6,-17.6,-0.2,32.0,-0.9,-11.4
COc1ccc(C2c3[nH]c4ccccc4c3C[C@H]3C(=O)N(c4ccccc4C(=O)N4CCC(C(=O)O)CC4)C(=O)N23)cc1 (stereo partly drawn),-13.8,-2.0,0.1,21.1,-0.5,-8.6
Cc1ccc(NC(=O)C2CCN(S(=O)(=O)c3ccc4c(c3)NC(=O)C(C)S4)CC2)cc1C (stereo not drawn),9.6,51.4*,10.4,12.1,19.5,-18.4
Cc1ccc(CN=C2NC(=O)C(CC(=O)NCCc3ccccc3)S2)cc1 (stereo not drawn),-15.7,-14.0,0.8,3.1,-22.1,21.1
COc1cc(C2C(C#N)=C(N)N(Nc3ccccc3)C3=C2C(=O)CC(C)(C)C3)ccc1OCc1cccc(F)c1 (stereo not drawn),-15.4,-20.5,-0.3,-0.1,32.9*,-9.0
Cc1nn(CC(O)CN2c3ccccc3Sc3ccccc32)c(C)c1Br (stereo not drawn),-24.1,-5.4,18.4*,18.7,-13.5,-5.3
CCOc1ccc(S(=O)(=O)N2CCC(C(=O)NCCc3ccccc3)CC2)cc1,-2.2,-3.9,0.3,4.0,19.1,-13.6
Cc1ccc(OCCCn2c(=O)sc3ccccc32)cc1,-42.2,-29.3,-0.6,18.6,24.2*,-9.8
O=S(=O)(NCc1ccc2c(c1)OCO2)c1cccc(F)c1,nt,nt,0.3,nt,-6.5,1.0
Cc1cc(C(=O)CSc2nc3ccccc3[nH]2)c(C)n1CC1CCCO1 (stereo not drawn),59.0*,85.1*,19.6*,54.4*,57.7*,-17.5
COc1cc2c(C(=O)N3CCOCC3)c(CSc3ccccc3)n(C)c2cc1Br,-9.2,-41.1,1.9,56.5*,1.7,9.2
COc1ccc(CN2C[C@@H](CO)O[C@@H](n3cnc4c(NCc5ccco5)ncnc43)C2)cc1,nt,nt,1.6,nt,-7.5,10.6
COc1ccc(C(=O)NCCc2nnc(SCC(=O)Nc3ccccc3)n2C)cc1,-16.8,-14.9,0.4,22.7,25.1*,-8.2
N=C1S/C(=C\c2ccc(-c3cccc(Cl)c3)o2)C(=O)N1c1nccs1,17.5,17.7,0.3,2.5,-1.1,13.2
COc1cccc2cc(C(C)=O)c(=O)oc12,0.6,-3.7,1.1,28.8,-41.2,29.2
COc1cc(/C=C2/SC(=O)NC2=O)ccc1Oc1ccc([N+](=O)[O-])cc1[N+](=O)[O-],-14.0,-1.2,0.9,47.3*,-2.0,7.8
O=C(CCS(=O)(=O)c1cccc2nsnc12)N1CC(=O)N(CCc2ccccc2)C(=O)C1,-3.9,-23.9,0.7,52.7*,-6.5,7.6
COc1ccccc1NC(=O)c1c(Nc2ccccc2C)sc(C(=O)Nc2cccc(Cl)c2)c1N,7.8,6.3,0.9,9.1,1.9,19.3
CC1(C)Oc2cc(N)c([N+](=O)[O-])cc2O1,-9.5,10.5,-0.2,42.8,5.6,5.2
CCCS(=O)(=O)N1CCCC(C(=O)NCCN(Cc2ccccc2)C(C)C)C1 (stereo not drawn),-17.4,-17.3,-0.7,-2.1,31.9*,-6.1

# Bioassay records (PubChem BioAssay)
